The values that follow come from ChEMBL document CHEMBL4334444, “Studies of Jatrogossone A as a Reactive Oxygen Species Inducer in Cancer Cellular Models” (J Nat Prod, 2019).

A short description of data set [1]: Half life in human liver microsomes. Type of data set: ADME, Microsome. A general note: Liver microsomes are a subcellular fraction often used to study metabolism.
The subject of data set [2] is KOPN-8. Description: Induction of apoptosis in human KOPN8 cells assessed as increase in cleaved PARP 1 level at 1 to 100 uM after 24 hrs by Western blot analysis. The format is functional, cell-based. In outline:
(§1)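 Western blot of KOPN-8 and MCF-7 lysates made in RIPA-type buffer (Tris pH 7.5, Triton X-100, deoxycholate, SDS) with protease and phosphatase inhibitors. 30 μg protein per lane was run on 4–12% Bis-Tris SDS-PAGE and transferred to nitrocellulose. Blots were probed for cleaved caspase-7 and PARP-1 and detected with IR-dye secondaries. Menadione served as positive control: 10 μM in KOPN-8, 30 μM in MCF-7. Blots are representative of three independent experiments.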
On the technique in general: Immunoblotting shows a protein as a band on a membrane.

For data set [3], the system named is MDA-MB-231. Description: Induction of ROS colocalization in mitochondria of human MDA-MB-231 cells at 30 uM incubated for 1 hr in presence of NAC by CellROX green reagent/mitotracker deep red staining based confocal microscopic method. The format is functional, cell-based. In outline:
(§2)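 MDA-MB-231 plated at 4 × 10^4/well in phenol-red-free medium, 12 h at 37 °C; for rescue, NAC 100 μM pretreatment 0.5 h. Compound 30 μM or DMSO for 1 h, then CellROX green 5 μM final, MitoTracker Deep Red 250 nM, Hoechst 33342 500 nM (0.5 h before imaging). Washed twice, live spinning-disk confocal at 63×; two independent experiments.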

Data set [4] concerns KOPN-8. The data set is described as follows: Decrease in cell viability in human KOPN8 cells incubated for 24 hrs by GF-AFC reagent based ApoTox-Glo triplex assay. Type of data set: functional. In outline:
(§3)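 ApoTox-Glo Triplex: cells held 12 h at 37 °C, then treated 24 h (100−0.15 μM). Viability/cytotoxicity reagent added, shaken, 30 min at 37 °C; viability read as GF-AFC fluorescence at 400Ex/505Em. Caspase-Glo 3/7 then added, 0.5 h at room temperature, luminescence read. Mean ± SEM of three independent experiments.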

For a further data set, the system named is U2OS. Description: Decrease in cell viability in human U2OS cells incubated for 24 hrs by GF-AFC reagent based ApoTox-Glo triplex assay. Type of data set: functional. In outline: as §3
The subject of data set [5] is KOPN-8. The data set is described as follows: Induction of apoptosis in human KOPN8 cells assessed as increase in caspase 3/7 activity incubated for 24 hrs by caspase3/7 reagent based ApoTox-Glo triplex assay. The format is functional, cell-based. In outline:
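ApoTox-Glo Triplex assay in KOPN-8 or U2OS cells. Cells were incubated 12 h at 37 °C, then treated 24 h across 100–0.15 μM. Viability (GF-AFC, 400Ex/505Em) and cytotoxicity (bis-AAF-R110, 485Ex/520Em) were read after 30 min at 37 °C. Caspase-Glo 3/7 luminescence was then read after 0.5 h at room temperature. Values are mean ± SEM of three independent experiments.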

Data set [6] has as its system KOPN-8. Description: Antiproliferative activity against human KOPN8 cells assessed as reduction in cell viability at 1 to 10 uM by CellTiter-Glo assay. Type of data set: functional, cell-based. In outline: (§4)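 CellTiter-Glo luminescent viability readout. Cells kept at 37 °C under 5% CO2. HMEC primary cells grown in basal medium with growth kit; leukemia lines and murine BCR-ABL (WT, Bax/Bak DKO) cultured per earlier description. Positive controls: staurosporine 25 μM, gambogic acid 10 μM, a toxic quinoline. At least two biological replicates in technical triplicate; luminescence normalized to untreated controls; EC50 computed.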
On the technique in general: ATP-based viability assays read luminescence as a measure of living cells.

The next data set concerns SEM cells. Description: Antiproliferative activity against human SEM cells assessed as reduction in cell viability at 1 to 10 uM by CellTiter-Glo assay. The format is functional, cell-based. In outline:
as §4

Data set [7] can be described thus: Stability in CH3CN assessed as micheal adduct formation by measuring intact compound incubated for 16 hrs in presence of NAC by NMR analysis. Type of data set: physicochemical.
For data set [8], the system named is MDA-MB-231. Description: Antiproliferative activity against human MDA-MB-231 cells assessed as reduction in cell viability at >10 uM after 48 hrs by propidium iodide staining based fluorescence assay. The format is functional. In outline:
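MDA-MB-231 and SUM149 seeded at 6 × 10^4 to 2 × 10^5 cells/well, cultured 24 h, then exposed for 48 h. Cells fixed in cold methanol, stained with 0.4% propidium iodide, fluorescence imaged. Viability expressed as percent surviving cells relative to vehicle wells.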

A further data set relates to HMEC. Description: Cytotoxicity against human HMEC cells assessed as cell viability at >100 uM by CellTiter-Glo assay. Type of data set: cell-based. In outline: as §4
Data set [9] concerns MCF7. Description: Induction of mitochondrial membrane potential loss in human MCF7 cells at 30 uM after 24 to 48 hrs by TMRM staining based flow cytometric analysis. Type of data set: functional, cell-based. In outline: (§5)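 TMRM flow cytometry. KOPN-8 (4 × 10^4 or 5 × 10^5 per well) or MCF-7 (2 × 10^4 or 2 × 10^5 per well) were seeded 24 h, then treated 24–48 h. FCCP 10 μM was added 10 min before staining as positive control. Cells were stained with TMRM 100 nM for 0.5 h, then PBS-washed, resuspended in PBS with 1% FBS and analysed by flow cytometry; DAPI flagged compromised cells.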

The test system of data set [10] is MCF7. Description: Induction of apoptosis in human MCF7 cells assessed as increase in cleaved PARP 1 level at 1 to 100 uM after 24 hrs by Western blot analysis. Type of data set: functional, cell-based. In outline:
as §1

Data set [11] relates to MDA-MB-231. Description: Induction of ROS colocalization in mitochondria of human MDA-MB-231 cells at 30 uM incubated for 1 hr by CellROX green reagent/mitotracker deep red staining based confocal microscopic method. Type of data set: functional, cell-based. In outline:
as §2

The test system of data set [12] is KOPN-8. Description: Antiproliferative activity against human KOPN8 cells assessed as reduction in cell viability at 0.1 to 250 uM by CellTiter-Glo assay. The format is functional, cell-based. In outline: as §4
Data set [13] deals with MCF7. The data set is described as follows: Antiproliferative activity against human MCF7 cells assessed as reduction in cell viability at 0.1 to 250 uM by CellTiter-Glo assay. Type of data set: functional, cell-based. In outline:
as §4

Data set [14] concerns MCF7. The data set is described as follows: Induction of mitochondrial membrane potential loss in human MCF7 cells at 4 uM after 24 to 48 hrs by TMRM staining based flow cytometric analysis. The format is functional, cell-based. In outline: as §5
A further data set relates to B-ALL. Description: Antiproliferative activity against mouse B-ALL cells expressing wild type BCR-ABL assessed as reduction in cell viability at 0.1 to 250 uM by CellTiter-Glo assay. The format is functional, cell-based. In outline: as §4
In data set [15] the test system is KOPN-8. The data set is described as follows: Upregulation of Trx expression in human KOPN8 at 10 uM after 3 to 6 hrs by Western blot analysis. The format is functional, cell-based. In outline:
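Western blot of KOPN-8 or MCF-7 lysates, 30 μg protein per lane on 4–12% Bis-Tris SDS-PAGE and transferred to nitrocellulose. Blots were probed with an oxidative stress defense antibody cocktail (catalase, SOD1, Trx, smooth muscle actin) and tubulin, and detected with IR-dye secondaries on a LI-COR Odyssey.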

Data set [16] relates to KOPN-8. The data set is described as follows: Induction of cell death in human KOPN8 cells at 4 to 10 uM after 24 hrs. The format is functional, cell-based.
The subject of data set [17] is MCF7. Description: Upregulation of Trx level in human MCF7 at 1 uM after 3 to 6 hrs by Western blot analysis. The format is functional, cell-based. In outline: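 MCF-7 cells were exposed to compound for 3 or 6 h. Lysates were made in Tris-HCl pH 7.5 RIPA-type buffer with protease/phosphatase inhibitors and quantified by BCA. 30 μg protein per lane was run on 4–12% Bis-Tris SDS-PAGE in MES and transferred to nitrocellulose. Blots were probed for thioredoxin with tubulin as reference, detected with IR-dye secondaries (1:15 000) and scanned on an infrared imager.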

Calls of active or inactive are those of the source.

Regarding `CC(=O)O[C@H]1/C2=C/[C@@H](C)C(=O)C[C@H]3[C@@H](/C=C(\C)C(=O)[C@H]2C[C@H]1C)C3(C)C`, the half-life (commonly the time needed for the level to fall by half in the phase considered) in data set [1] came to 31 min. In addition, the outcome with KOPN-8 [2], in the data set on MCF7 [10] and with MDA-MB-231 [11] was Active. For the same compound, the outcome in the data set with MDA-MB-231 [3] and in the data set with MCF7 [9] was inactive. The inhibition entry in the data set on KOPN-8 [4] and in the data set with U2OS was “Dose-dependent effect” each time. In addition, the Activity entry in the data set on KOPN-8 [5] was “Dose-dependent effect”; in the data set on HMEC it was “Non-Toxic”. Further, the inhibition result in the data set on KOPN-8 [6], with SEM cells and in the data set with MDA-MB-231 [8] was “Active” in each case. Moreover, the Stability entry in [7] is “Stable”.

In the case of `CC1=C2CC(C)(C)/C=C/C(=O)/C(C)=C\C3=C[C@H](C)C[C@]3(O2)C1=O` [JATROPHONE], the inhibition result in the data set with KOPN-8 [12], in the data set on MCF7 [13] and in the data set with B-ALL was “Active” each time. The result with MCF7 [14] and with KOPN-8 [15] was inactive. Also, the result in the data set on KOPN-8 [16] and in the data set with MCF7 [17] was Active.
